{
  "source": "ChEMBL document CHEMBL4052618",
  "about": "“Design, synthesis, SAR discussion, in vitro and in vivo evaluation of novel selective EGFR modulator to inhibit L858R/T790M double mutants” (Eur J Med Chem, 2017)",
  "key": {"[1]": {"experiment": "Intrinsic clearance in dog liver microsomes", "assay_type": "ADME, Canis lupus familiaris, microsome", "conditions": "read-out: CLH"}, "[2]": {"target": "Hepatocyte growth factor receptor (Homo sapiens) (UniProt P08581)", "sequence (P08581 whole entry)": "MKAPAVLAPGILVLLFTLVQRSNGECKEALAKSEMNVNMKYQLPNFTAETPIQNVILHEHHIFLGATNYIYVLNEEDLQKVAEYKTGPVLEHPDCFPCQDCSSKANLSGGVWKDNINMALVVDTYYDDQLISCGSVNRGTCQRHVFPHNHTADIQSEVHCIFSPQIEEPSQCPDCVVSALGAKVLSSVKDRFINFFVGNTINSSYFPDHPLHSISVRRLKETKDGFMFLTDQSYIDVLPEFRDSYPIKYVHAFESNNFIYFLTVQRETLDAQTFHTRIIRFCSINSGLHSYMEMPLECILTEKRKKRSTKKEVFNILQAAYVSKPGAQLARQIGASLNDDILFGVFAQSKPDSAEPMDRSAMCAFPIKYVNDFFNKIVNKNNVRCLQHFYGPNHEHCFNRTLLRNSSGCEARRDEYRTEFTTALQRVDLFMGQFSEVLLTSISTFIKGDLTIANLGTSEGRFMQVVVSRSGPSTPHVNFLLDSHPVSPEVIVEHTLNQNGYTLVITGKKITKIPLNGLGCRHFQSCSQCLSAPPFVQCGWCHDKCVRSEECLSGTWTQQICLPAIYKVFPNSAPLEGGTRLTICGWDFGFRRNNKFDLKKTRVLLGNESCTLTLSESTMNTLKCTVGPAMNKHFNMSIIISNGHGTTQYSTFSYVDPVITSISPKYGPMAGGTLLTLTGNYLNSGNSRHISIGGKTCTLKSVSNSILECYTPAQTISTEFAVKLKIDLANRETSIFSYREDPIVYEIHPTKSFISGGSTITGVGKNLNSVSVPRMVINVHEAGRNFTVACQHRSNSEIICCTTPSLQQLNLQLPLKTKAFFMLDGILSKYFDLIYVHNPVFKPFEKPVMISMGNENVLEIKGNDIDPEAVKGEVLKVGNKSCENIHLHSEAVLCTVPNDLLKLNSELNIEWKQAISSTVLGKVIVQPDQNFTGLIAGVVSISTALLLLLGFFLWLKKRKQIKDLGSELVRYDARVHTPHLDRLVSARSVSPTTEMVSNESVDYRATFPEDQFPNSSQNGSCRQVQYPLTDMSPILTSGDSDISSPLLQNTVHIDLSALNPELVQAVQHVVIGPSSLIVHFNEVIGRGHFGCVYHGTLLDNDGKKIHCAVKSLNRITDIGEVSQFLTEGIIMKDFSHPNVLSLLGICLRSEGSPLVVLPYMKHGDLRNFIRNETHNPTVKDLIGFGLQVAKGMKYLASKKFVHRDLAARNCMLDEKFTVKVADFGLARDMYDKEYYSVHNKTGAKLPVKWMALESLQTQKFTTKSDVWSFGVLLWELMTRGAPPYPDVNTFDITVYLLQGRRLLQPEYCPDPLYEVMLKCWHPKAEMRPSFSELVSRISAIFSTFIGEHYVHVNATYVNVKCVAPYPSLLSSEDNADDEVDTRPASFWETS", "experiment": "Inhibition of MET (cMet) (unknown origin) at 1 uM relative to control"}, "[3]": {"experiment": "Half life in human liver microsomes", "assay_type": "ADME, microsome"}, "[4]": {"target": "Fibroblast growth factor receptor 3 (Homo sapiens) (UniProt P22607)", "sequence (P22607 23-806 limits assumed)": "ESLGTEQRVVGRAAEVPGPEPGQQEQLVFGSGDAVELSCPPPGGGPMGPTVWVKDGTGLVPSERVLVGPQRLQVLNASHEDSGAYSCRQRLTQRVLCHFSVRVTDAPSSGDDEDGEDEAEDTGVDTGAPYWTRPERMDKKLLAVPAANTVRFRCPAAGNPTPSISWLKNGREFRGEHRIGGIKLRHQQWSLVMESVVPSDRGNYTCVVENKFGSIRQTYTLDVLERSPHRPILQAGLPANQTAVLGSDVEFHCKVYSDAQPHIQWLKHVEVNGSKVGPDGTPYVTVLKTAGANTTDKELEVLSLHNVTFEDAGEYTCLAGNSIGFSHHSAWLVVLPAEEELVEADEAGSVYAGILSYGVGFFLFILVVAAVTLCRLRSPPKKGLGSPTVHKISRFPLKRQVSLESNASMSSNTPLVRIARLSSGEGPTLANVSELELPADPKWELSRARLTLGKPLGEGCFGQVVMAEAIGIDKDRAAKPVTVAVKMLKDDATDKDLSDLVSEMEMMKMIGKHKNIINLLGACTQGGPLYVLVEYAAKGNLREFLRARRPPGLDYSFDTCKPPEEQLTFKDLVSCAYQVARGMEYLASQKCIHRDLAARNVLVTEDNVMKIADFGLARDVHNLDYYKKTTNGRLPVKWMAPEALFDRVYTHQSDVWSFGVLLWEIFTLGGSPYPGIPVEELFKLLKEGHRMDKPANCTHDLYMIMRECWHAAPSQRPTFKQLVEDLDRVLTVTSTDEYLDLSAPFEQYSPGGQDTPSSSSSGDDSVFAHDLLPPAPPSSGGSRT", "experiment": "Inhibition of FGFR3 (unknown origin) at 1 uM relative to control"}, "[5]": {"experiment": "Half life in monkey liver microsomes", "assay_type": "ADME, Macaca mulatta, microsome", "conditions": "rhesus monkey"}, "[6]": {"target": "Protein kinase C beta type (Homo sapiens) (UniProt P05771)", "sequence (P05771 2-671 limits assumed)": "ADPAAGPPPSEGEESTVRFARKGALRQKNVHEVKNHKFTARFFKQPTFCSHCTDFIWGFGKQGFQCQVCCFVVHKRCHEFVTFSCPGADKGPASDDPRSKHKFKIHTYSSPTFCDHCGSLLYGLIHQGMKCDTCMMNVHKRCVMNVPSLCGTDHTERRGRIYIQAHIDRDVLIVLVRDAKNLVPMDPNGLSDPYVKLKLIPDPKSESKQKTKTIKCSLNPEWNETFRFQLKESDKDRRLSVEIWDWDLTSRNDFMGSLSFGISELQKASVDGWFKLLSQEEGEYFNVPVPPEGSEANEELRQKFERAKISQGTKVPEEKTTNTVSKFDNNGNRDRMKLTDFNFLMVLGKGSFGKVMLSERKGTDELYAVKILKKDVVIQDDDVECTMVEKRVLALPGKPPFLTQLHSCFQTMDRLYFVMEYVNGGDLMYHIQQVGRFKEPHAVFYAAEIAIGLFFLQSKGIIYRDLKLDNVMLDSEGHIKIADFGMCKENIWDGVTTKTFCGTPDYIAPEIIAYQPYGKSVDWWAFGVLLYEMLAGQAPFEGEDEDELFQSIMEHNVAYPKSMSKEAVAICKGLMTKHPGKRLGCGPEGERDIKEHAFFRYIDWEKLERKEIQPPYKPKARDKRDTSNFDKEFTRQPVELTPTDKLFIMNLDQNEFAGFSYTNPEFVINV", "experiment": "Inhibition of PRKCB1 (unknown origin) at 1 uM relative to control"}, "[7]": {"experiment": "Intrinsic clearance in monkey liver microsomes", "assay_type": "ADME, Macaca mulatta, microsome", "conditions": "rhesus monkey, read-out: CLH"}, "[8]": {"target": "Protein kinase C gamma type (Homo sapiens) (UniProt P05129)", "experiment": "Inhibition of PRKCG (unknown origin) at 1 uM relative to control"}, "[9]": {"target": "Vascular endothelial growth factor receptor 2 (Homo sapiens) (UniProt P35968)", "experiment": "Inhibition of KDR (unknown origin) at 1 uM relative to control"}, "[10]": {"target": "Serine/threonine-protein kinase Nek2 (Homo sapiens) (UniProt P51955)", "sequence (P51955 whole entry)": "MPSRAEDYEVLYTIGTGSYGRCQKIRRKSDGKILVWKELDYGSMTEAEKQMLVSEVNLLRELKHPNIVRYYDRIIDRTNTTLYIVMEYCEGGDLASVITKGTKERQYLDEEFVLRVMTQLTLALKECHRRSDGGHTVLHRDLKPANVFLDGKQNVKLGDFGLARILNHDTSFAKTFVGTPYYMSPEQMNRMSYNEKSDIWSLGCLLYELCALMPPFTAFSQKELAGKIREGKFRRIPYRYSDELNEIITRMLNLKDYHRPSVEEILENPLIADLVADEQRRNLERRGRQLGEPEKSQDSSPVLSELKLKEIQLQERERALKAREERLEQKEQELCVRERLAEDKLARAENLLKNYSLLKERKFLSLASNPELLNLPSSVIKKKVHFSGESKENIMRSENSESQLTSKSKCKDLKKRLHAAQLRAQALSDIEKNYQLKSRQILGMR", "experiment": "Inhibition of NEK2 (unknown origin) at 1 uM relative to control"}, "[11]": {"target": "Platelet-derived growth factor receptor alpha (Homo sapiens) (UniProt P16234)", "sequence (P16234 whole entry)": "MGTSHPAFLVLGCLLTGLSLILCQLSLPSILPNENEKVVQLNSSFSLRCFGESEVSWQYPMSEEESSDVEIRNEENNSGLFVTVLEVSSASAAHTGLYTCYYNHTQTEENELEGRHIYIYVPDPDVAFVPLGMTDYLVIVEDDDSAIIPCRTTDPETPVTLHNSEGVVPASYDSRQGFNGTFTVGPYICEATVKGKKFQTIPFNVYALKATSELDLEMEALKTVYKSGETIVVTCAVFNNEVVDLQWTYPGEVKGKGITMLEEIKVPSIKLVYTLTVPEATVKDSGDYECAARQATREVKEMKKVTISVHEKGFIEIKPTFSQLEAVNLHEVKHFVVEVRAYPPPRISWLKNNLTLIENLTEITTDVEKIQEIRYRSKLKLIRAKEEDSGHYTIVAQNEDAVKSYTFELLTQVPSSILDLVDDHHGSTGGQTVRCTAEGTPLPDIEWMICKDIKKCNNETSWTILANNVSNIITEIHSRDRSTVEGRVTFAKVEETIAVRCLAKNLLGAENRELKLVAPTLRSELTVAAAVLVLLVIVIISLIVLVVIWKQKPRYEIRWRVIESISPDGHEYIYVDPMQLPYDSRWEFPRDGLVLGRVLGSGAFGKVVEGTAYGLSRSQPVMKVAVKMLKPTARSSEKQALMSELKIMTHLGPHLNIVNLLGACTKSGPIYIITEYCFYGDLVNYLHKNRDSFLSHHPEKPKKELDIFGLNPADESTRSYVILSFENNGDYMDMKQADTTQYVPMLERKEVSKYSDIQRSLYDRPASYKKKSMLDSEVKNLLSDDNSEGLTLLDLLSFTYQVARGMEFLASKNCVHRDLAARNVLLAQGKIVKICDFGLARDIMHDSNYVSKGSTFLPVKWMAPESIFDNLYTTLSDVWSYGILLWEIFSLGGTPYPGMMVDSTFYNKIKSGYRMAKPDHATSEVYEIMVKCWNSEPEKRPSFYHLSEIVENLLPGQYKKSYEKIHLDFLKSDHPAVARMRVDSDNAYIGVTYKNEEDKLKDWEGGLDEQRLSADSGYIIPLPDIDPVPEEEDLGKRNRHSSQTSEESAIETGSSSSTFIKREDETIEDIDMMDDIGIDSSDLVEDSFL", "experiment": "Inhibition of PDGFRA (unknown origin) at 1 uM relative to control"}, "[12]": {"experiment": "Half life in Sprague-Dawley rat at 1 mg/kg, iv by LC-MS/MS analysis", "assay_type": "ADME, organism-based", "conditions": "in vivo", "method_in_brief": "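Male Sprague-Dawley rats (200-240 g) were dosed either by tail vein at 1 mg/kg in 2% DMSO/20% PEG400/78% buffered saline or by oral gavage at 10 mg/kg in 0.5% methylcellulose. Blood was drawn by orbital sinus puncture at 2 min to 24 h into heparin, and plasma was analysed by LC/MS/MS in SRM mode. Parameters came from non-compartmental analysis.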"}, "[13]": {"experiment": "Oral bioavailability in Sprague-Dawley rat at 10 mg/kg administered via gavage after 24 hrs by LC-MS/MS analysis", "assay_type": "ADME, organism-based", "conditions": "in vivo", "method_in_brief": "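Male Sprague-Dawley rats (200-240 g) received 1 mg/kg by tail-vein injection in 2% DMSO, 20% PEG400 and 78% buffered saline, or 10 mg/kg by oral gavage in 0.5% methylcellulose. Orbital sinus blood was drawn into heparinized tubes at 2, 5, 15 and 30 min and at 1, 2, 4, 8, 12 and 24 h, then centrifuged. Plasma was measured by LC/MS/MS in SRM mode, with non-compartmental analysis.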"}, "NCI-H1975": {"test_system": "NCI-H1975", "experiment": "In vivo anti tumor activity against human NCI-H1975 cells xenografted in nude C.B-17 SCID mouse model assessed as relative tumor volume at 5 mg/kg, ig for 18 days measured twice a week relative to control", "assay_type": "functional", "method_in_brief": "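C.B-17 SCID mice received s.c. inoculation of 5 × 10^6 H1975 cells. At 100-150 mm3 they were randomized (n = 9 per group) and dosed intragastrically once daily for 18 days, with PBS as the control. Tumors were measured by caliper twice weekly, with V = length × width²/2. RTV = V/V0, and T/C% = treated mean RTV / control mean RTV × 100.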"}},
  "data": [
    {"smiles": "C=CC(=O)Nc1cc(Nc2nccc(-c3cn4c5c(cccc35)CCC4)n2)c(OC)cc1N(C)CCN(C)C", "values": [
      {"measurement": "CLint scaled", "setting": "[1]", "result": 63.4, "unit": "mL/min/kg"},
      {"measurement": "inhibition", "setting": "[2]", "result": -2, "unit": "%"},
      {"measurement": "half-life", "setting": "[3]", "result": "> 3", "unit": "h"},
      {"measurement": "inhibition", "setting": "[4]", "result": 9, "unit": "%"},
      {"measurement": "half-life", "setting": "[5]", "result": 0.482, "unit": "h"},
      {"measurement": "inhibition", "setting": "[6]", "result": 2, "unit": "%"},
      {"measurement": "CLint scaled", "setting": "[7]", "result": 64.8, "unit": "mL/min/kg"},
      {"measurement": "inhibition", "setting": "[8]", "result": -2, "unit": "%"},
      {"measurement": "inhibition", "setting": "[9]", "result": 37, "unit": "%"},
      {"measurement": "inhibition", "setting": "[10]", "result": 7, "unit": "%"},
      {"measurement": "inhibition", "setting": "[11]", "result": 13, "unit": "%"},
      {"measurement": "half-life", "setting": "[12]", "result": 4.5, "unit": "h"},
      {"measurement": "bioavailability", "setting": "[13]", "result": 52.4, "unit": "%"},
      {"measurement": "T/C", "setting": "NCI-H1975", "result": 56.4, "unit": "%"}
    ]}
  ]
}
